This is a sample that favours compounds with a hit; in the whole collection about 2.4% have one here.
CSN inh – blocks human CSN-mediated cullin deneddylation | Purified CSN, SCF-Nedd8-OG deneddylation, fluorescence polarization | Q92905 | 360,000 tested, 0.38% active | inhibition, % at 12.5 µM | AID 651999;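 active = pattern-corrected inhibition above about 35%, with an unprinted fluorescence ratio check between 0.5 and 1.5, limit read from the data, passing the limit was not always enough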
Target sequence (Q92905 whole entry, looked up, one chain of several): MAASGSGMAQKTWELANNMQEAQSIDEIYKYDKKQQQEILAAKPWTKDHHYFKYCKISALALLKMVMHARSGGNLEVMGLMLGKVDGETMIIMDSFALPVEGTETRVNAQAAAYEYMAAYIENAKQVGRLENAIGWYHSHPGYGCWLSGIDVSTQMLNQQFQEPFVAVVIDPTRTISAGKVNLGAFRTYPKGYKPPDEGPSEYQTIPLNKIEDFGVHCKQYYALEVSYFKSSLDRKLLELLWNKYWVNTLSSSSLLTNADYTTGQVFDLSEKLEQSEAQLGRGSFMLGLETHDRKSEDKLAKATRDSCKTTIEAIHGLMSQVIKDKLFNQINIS
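Detection – fluorescence polarization · System – HEK293T-derived human Csn5 enzyme · Controls – substrate-only high control, full reaction low control · Timing – 90 min, room temperature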
Rpn11 block – inhibitors of human proteasome Rpn11; O00487; human 26S proteasome, Ub4-pepOG fluorescence polarization; 20S core pre-blocked with epoxomicin; inhibition, % at 20 µM; 360,000 tested, 0.59% active; AID 588493;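 active = inhibition at 20 µM, scaled to each plate's controls, above about 33%, limit read from the data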
Target sequence (O00487 whole entry, looked up): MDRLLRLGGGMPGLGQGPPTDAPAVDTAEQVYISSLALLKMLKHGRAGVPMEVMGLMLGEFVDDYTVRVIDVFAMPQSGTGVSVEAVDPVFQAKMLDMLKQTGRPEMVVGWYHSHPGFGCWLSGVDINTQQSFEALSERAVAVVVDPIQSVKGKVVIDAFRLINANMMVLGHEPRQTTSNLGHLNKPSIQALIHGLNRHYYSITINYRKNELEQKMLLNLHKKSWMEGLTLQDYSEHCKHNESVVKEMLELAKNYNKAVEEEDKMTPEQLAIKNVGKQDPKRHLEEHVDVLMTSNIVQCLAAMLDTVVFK
TPT1 inhibitor – inhibitors of Candida albicans tRNA 2'-phosphotransferase TPT1; inhibition, % at 5 µM; recombinant caTPT1, FP RNA substrate dephosphorylation; 300,000 tested, 0.81% active;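 active = inhibition above the mean of all tested compounds plus 3 SD, set per screening campaign, cut at about 24% in these data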
HNF4A DNA FP – change in binding of human HNF4 alpha to DNA. P41235. HNF4a-FITC DNA binding, fluorescence polarization, 1 h. activity change, % at 10 µM. 360,000 tested, 0.3% active. AID 1224865; in the data active = activity change above about 30%, passing the limit was not always enough
Neddyl block – blocks human cullin neddylation; TR-FRET cullin neddylation, biochemical; 360,000 tested, 0.58% active; AID 651699; inhibition, % at 25 µM; P61081+Q13564; in the data active = inhibition above about 36%
Rin1 Abl inh – human Rin1-Abl interaction inhibition; TR-FRET Rin1/Abl binding, biochemical; AID 588664; P00519+Q13671; 360,000 tested, 0.4% active; inhibition, % at 7.35 µM; in the data active = inhibition above about 5%, passing the limit was not always enough
Rpn11 confirm – Rpn11 inhibition confirmation, single concentration; shares compounds with Rpn11 block; purified human 26S proteasome, Ub4-pepOG fluorescence polarization; proteasome pretreated with epoxomicin; inhibition, % at 20 µM; 1,900 tested, 29% active; AID 602318
MMP-2 counter – counter-screen for RPN11 inhibitors: inhibition of human MMP-2 | inhibition, % at 20 µM | 1,900 tested, 4% active | recombinant MMP-2, FRET peptide cleavage fluorescence | shares compounds with Rpn11 block;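 note: human MMP-2 activated beforehand with APMA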
Thrombin inh – blocks bovine thrombin, flagging nonselective RPN11 hits | shares compounds with Rpn11 block | bovine thrombin cleavage of Ub4-pepOG, fluorescence polarization | inhibition, % at 20 µM | 1,900 tested, 13% active | AID 602333;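 active = mean inhibition at least 40% at 20 µM, or signal 3 deviations below plate average, so some actives read negative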
Numbers stand for hits; 0 = inactive; - = no result shown. Cut-off read from the data, not from the text of the source, unless noted: active = inhibition above about 40%; inactive = the rest.

SMILES	CSN inh	Rpn11 block	TPT1 inhibitor	HNF4A DNA FP	Neddyl block	Rin1 Abl inh	Rpn11 confirm	MMP-2 counter	Thrombin inh
CC(C)(C)c1ccc(Cn2c(=O)cnc3ccccc32)cc1	0	0	0	0	0	0	-	-	-
O=C(CC1CC2CCC1C2)N1CCN(S(=O)(=O)c2ccccc2F)CC1 (configuration not stated)	0	0	-	0	0	0	-	-	-
O=C(Nc1ccnc(=O)[nH]1)c1sc2ccccc2c1Cl	0	40.7	0	0	0	0	0	0	0
Cc1ccc(Cn2c(/C=C/c3ccco3)nc3ccccc32)cc1	0	59	0	0	45	0	0	0	0
O=C(Nc1ccc(Cl)cc1)c1ccco1	0	0	0	0	0	0	-	-	-
CC(=O)c1cccc(NC(=O)CCc2nc3sc4c(c3c(=O)[nH]2)CCCC4)c1	0	44	0	0	0	0	55	0	41
Cn1c(=O)c2cc(S(=O)(=O)NC(C(=O)Nc3cccc(F)c3)c3ccccc3)ccc2n(C)c1=O (configuration not stated)	0	47	0	0	0	0	72	0	0
CC(OC(=O)c1cccc(O)c1)C(=O)N(C)Cc1ccccc1 (configuration not stated)	0	0	0	0	0	0	-	-	-
CCS(=O)(=O)N1N=C(c2cccs2)CC1c1cc2cc(C)ccc2nc1Cl (configuration not stated)	0	64	0	0	0	0	0	0	0
COc1cc(C(=O)N(CCN(C)C)CC2CCCN(Cc3ccccc3F)C2)ccc1C (configuration not stated)	0	0	0	0	0	0	-	-	-
O=C(CCN1C(=O)NC2(CCCC2)C1=O)Nc1ccc(-c2nc3ccccc3s2)cc1	0	53.4	-	0	0	0	61.3	0	47.6
Cc1ccc(Cl)cc1NC(=O)Nn1cnnc1	0	0	0	0	0	0	-	-	-
Cc1ccc2[nH]c(O)c(N=Nc3ccccc3C)c2c1	0	54	0	0	0	0	64	0	0
O=C1N(Cc2cccnc2)C[C@@H]2C[C@@H](c3ccc4nonc4c3)N3CCC[C@@]123	0	0	0	0	0	0	-	-	-
CN1CCC(N(C)C(=O)c2sc3cc(F)ccc3c2Cl)CC1	0	109	0	100	0	0	0	0	0
Cc1ccc(C(C)C)c(OCc2nn(CC(=O)c3ccc(Cl)cc3)c3[n+]2CCCCC3)c1	0	38.6	0	0	0	0	0	0	0
C[C@@H]1CN([C@H](C)CO)C(=O)c2cc(NC(=O)c3ccncc3)ccc2O[C@@H]1CN(C)C(=O)Nc1ccccc1	0	0	-	0	0	0	-	-	-
Cc1cccc(NC(=O)c2sc3nc(-c4ccccc4)cn3c2C)n1	0	55.1	0	0	0	0	0	0	0
Cc1cc(C(=O)CSc2nc(N)cc(N)n2)c(C)n1CC1CCCO1 (configuration not stated)	0	0	-	0	0	0	-	-	-
COc1ccc(S(=O)(=O)NNC(=S)NCCc2ccccc2)c(OC)c1	0	0	0	0	0	0	-	-	-
CC(=O)Nc1sc(C)c(C)c1C(=O)OCC(=O)Nc1ccccc1	0	0	-	0	0	0	-	-	-
CCOc1ccc(OCCC(=O)N2CCN(S(=O)(=O)c3ccc(OCC)cc3)CC2)cc1	0	0	0	0	0	0	-	-	-
CCN1CCc2c(sc(NC(=O)c3ccc(S(=O)(=O)N4CCOCC4)cc3)c2C(N)=O)C1	0	0	0	0	0	0	-	-	-
N#C/C(=C\c1cc2ccccc2nc1N1CCCCC1)C(N)=O	0	0	0	0	0	0	-	-	-
S=C(c1cn(CCOc2cccc3ccccc23)c2ccccc12)N1CCCC1	0	46.0	0	0	0	0	51.8	0	0
SMILES	CSN inh	Rpn11 block	TPT1 inhibitor	HNF4A DNA FP	Neddyl block	Rin1 Abl inh	Rpn11 confirm	MMP-2 counter	Thrombin inh
CN1CCC(=NNC(=O)C(=O)Nc2ccc(F)cc2)CC1	0	0	0	0	0	0	-	-	-
Cc1ccccc1NS(=O)(=O)c1ccc(OCC(=O)NCc2ccco2)cc1	0	0	0	0	0	0	-	-	-
COc1ccc(OC)c(Nc2nc3nonc3nc2N2CCCC(C)C2)c1 (configuration not stated)	0	62	0	0	0	0	0	0	0
CNC(=O)c1c(NC(=O)c2ccc(S(=O)(=O)N3CC(C)OC(C)C3)cc2)sc2c1CCN(C(C)C)C2 (configuration not stated)	0	0	0	0	0	0	-	-	-
CC(C(=O)Nc1ccccc1F)N1CCN(C)CC1 (configuration not stated)	-	-	0	-	-	-	-	-	-
CC1Cc2ccccc2N1C(=O)c1ccc(N2CCCCC2)c([N+](=O)[O-])c1 (configuration not stated)	0	33	0	0	0	0	0	0	0
O=c1[nH]c(CSc2ncnc3sccc23)nc2cc(C(F)(F)F)ccc12	0	49	0	0	0	0	46	0	0
CCc1ccc2nc(SCC(=O)N3CC(=O)Nc4ccccc43)c(C#N)cc2c1	0	0	0	0	0	0	-	-	-
CCC1(c2ccc(F)cc2)NC(=O)N(CC(=O)Nc2ccc(-c3nc4ccc(C)cc4s3)cc2)C1=O (configuration not stated)	0	47.2	0	0	0	0	0	0	0
Cc1cc(C)c(C(=O)/C=C/c2cccs2)c(=O)[nH]1	0	44.6	0	0	0	0	0	0	0
O=C(Nc1ccccc1C(=O)Nc1nnc(C(F)(F)F)s1)c1ccccc1	0	35	0	0	0	0	0	0	0
COc1ccc(C2SCC(=O)N2CCc2ccc(OC)c(OC)c2)cc1 (configuration not stated)	0	0	0	0	0	0	-	-	-
Cn1c2ccccc2c2c(C(=O)N3CCN(c4ccccn4)CC3)cn(C3CCCC3)c(=O)c21	0	0	0	0	0	0	-	-	-
CN1CCN(C(=O)C2=C[C@H](c3csc4ccccc34)C[C@H](OCCCCO)O2)CC1	0	0	0	0	0	0	-	-	-
Cc1cccc(NC(=O)c2nc[nH]c2C(=O)N2CCC(C)CC2)c1	0	0	-	0	0	0	-	-	-
CC(C)c1nnc(NC(=O)C2CCN(S(=O)(=O)c3ccc(-n4cnnn4)cc3)CC2)s1	0	0	0	0	0	0	-	-	-
Nc1c(C=C2C=CC(=O)C=C2)c(=O)nc2sc(CC(=O)N3CCCC3)nn12	0	0	0	0	0	0	-	-	-
Cc1cc(=O)oc2cc(OCc3ccc(C(=O)OCC(=O)Nc4ccc(N(C)C)cc4)cc3)ccc12	0	0	-	0	0	0	-	-	-
COc1ccccc1CN(C)C(=O)c1ccc(S(=O)(=O)NCc2ccco2)cc1	0	0	-	0	0	0	-	-	-
CCOC(=O)C1=C(N)n2c(s/c(=C\c3cccnc3)c2=O)=C(C(=O)OC)C1c1cccnc1 (configuration not stated)	67.4	35.1	0	0	0	0	0	0	0

Source: PubChem (several laboratories)
